# Bioassay records from PubChem BioAssay.
# Shown are actives, neighbours in structure and some others; about 1.8% of the full set was active somewhere.
# PG9 binder = PG9 antibody binding by small molecule; AID 624416; inhibition, % at 6.7 µM; 360,000 tested, 0.43% active; TR-FRET gp120-PG9 antibody binding; in the data active means inhibition above about 8.5%
# Rin1-Abl PPI inh = blocks binding of human Rin1 to Abl; TR-FRET Rin1/Abl binding, biochemical; inhibition, % at 7.35 µM; P00519+Q13671; 360,000 tested, 0.4% active; AID 588664; in the data active means inhibition above about 5%, passing the limit was not always enough
# Target sequence (P00519 whole entry, looked up): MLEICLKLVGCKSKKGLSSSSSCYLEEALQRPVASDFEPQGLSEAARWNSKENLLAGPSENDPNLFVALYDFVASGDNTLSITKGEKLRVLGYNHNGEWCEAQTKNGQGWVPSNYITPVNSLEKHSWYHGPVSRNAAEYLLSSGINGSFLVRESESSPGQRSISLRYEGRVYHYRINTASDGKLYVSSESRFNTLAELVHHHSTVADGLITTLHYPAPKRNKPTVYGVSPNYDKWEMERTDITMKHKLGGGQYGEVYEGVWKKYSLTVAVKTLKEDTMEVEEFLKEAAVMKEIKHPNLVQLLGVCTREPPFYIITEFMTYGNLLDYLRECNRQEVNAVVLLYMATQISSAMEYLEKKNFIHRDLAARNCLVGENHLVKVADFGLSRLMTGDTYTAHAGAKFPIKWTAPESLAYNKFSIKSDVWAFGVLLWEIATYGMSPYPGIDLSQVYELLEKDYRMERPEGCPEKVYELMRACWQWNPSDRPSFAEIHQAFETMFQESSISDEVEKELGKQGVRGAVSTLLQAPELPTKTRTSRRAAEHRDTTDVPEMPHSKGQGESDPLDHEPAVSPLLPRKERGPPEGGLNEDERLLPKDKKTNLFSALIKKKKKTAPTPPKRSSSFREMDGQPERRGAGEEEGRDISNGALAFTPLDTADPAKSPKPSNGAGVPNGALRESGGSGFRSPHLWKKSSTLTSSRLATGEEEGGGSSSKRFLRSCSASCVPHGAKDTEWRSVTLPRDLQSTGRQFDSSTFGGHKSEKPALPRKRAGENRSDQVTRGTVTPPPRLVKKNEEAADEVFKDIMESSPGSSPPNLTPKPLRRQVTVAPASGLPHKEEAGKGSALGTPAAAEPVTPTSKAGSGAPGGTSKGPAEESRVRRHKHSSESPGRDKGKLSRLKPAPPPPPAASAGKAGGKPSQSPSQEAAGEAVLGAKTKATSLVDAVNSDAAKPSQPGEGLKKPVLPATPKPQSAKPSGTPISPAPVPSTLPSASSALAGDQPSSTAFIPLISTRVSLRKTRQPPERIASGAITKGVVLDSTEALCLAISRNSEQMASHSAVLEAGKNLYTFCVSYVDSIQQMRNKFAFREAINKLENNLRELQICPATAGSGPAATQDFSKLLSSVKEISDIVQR
# Target sequence (Q13671 whole entry, looked up): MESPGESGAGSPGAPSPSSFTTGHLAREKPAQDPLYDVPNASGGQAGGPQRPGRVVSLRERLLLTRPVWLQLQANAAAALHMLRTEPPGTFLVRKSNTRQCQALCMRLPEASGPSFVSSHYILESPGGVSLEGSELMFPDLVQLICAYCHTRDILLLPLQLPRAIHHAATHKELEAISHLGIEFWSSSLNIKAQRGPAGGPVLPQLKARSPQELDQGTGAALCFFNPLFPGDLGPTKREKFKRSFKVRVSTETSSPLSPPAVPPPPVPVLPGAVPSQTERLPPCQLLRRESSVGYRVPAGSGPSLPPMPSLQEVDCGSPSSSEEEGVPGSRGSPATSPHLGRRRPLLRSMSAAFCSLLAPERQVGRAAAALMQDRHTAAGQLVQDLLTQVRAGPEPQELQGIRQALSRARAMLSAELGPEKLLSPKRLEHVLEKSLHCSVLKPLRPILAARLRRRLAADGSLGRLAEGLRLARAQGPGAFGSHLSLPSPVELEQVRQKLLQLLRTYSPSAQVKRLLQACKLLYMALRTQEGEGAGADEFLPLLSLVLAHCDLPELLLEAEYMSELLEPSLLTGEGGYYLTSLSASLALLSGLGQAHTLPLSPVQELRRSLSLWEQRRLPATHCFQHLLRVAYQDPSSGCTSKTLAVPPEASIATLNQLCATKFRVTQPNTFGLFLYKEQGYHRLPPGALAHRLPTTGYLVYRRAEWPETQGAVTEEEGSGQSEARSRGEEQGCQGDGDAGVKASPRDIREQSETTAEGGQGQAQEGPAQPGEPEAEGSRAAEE
# TbMetRS inhib = blocks T. brucei methionyl-tRNA synthetase activity; purified T. brucei MetRS, ATP depletion, Kinase-Glo luminescence; inhibition, % at 11.9 µM; 360,000 tested, 0.4% active; AID 624268;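 active means inhibition above a per-plate cutoff of the control wells' mean inhibition plus 3 SD, cut at about 5.5% in these data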
#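 Assay system: T. brucei methionyl-tRNA synthetase, purified | Medium: HEPES buffer with MgCl2, KCl, DTT, spermine, BSA, pyrophosphatase | Compound: 11.9 µM single point | Incubation: 15 min enzyme-compound preincubation, 2 h reaction, 10 min detection, 25 °C | Measured by: Kinase-Glo luciferase luminescence reporting remaining unconsumed ATP | Measure: % inhibition normalized to control-well medians | Replication: Singlicate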
# NR1D1 modulator = modulators of human Rev-erb alpha DNA binding. activity, % at 10 µM. 370,000 tested, 0.79% active. P20393. Rev-erbα–FITC-DNA binding, fluorescence polarization, 90 min;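 active means activity above about 14%, limit read from the data; passing the limit was not always enough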
# Rin1 Abl conf = confirmation of inhibitors of human Rin1-Abl interaction. shares compounds with Rin1-Abl PPI inh. TR-FRET Rin1-Abl binding, purified proteins. inhibition, % at 7.35 µM. 1,300 tested, 49% active. AID 602124
# GFP quench-1 = counter-screen for Rin1-Abl inhibitors: GFP fluorescence quenchers | AID 602125 | inhibitors/quenchers counterscreen | inhibition, % at 6.75 µM | 1,300 tested, 8.5% active | shares compounds with Rin1-Abl PPI inh;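 further: ABL1-eGFP fusion protein alone without its partner RIN1-SBP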
# GFP quench DR = quenches GFP in dose response, Rin1-Abl counter-screen; shares compounds with Rin1-Abl PPI inh; GFP fluorescence interference/quenching counterscreen; IC50, µM; 230 tested, under 10 active; AID 602182; call rule not given here;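 further: ABL1-eGFP fusion protein alone without its RIN1 binding partner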
# GFP quench-2 = counter-screen for Rin1-Abl interaction inhibitors: GFP fluorescence quenching. shares compounds with Rin1-Abl PPI inh. GFP fluorescence quenching counterscreen, biochemical. IC50, µM. 25 tested, under 10 active. AID 602397; call rule not given here
# Hits are given with their value; 0 = inactive; - = not tested or not shown. Unless noted, no stated cut-off is given here; in the data, active means inhibition above about 6.5%; inactive means the rest.
SMILES,PG9 binder,Rin1-Abl PPI inh,TbMetRS inhib,NR1D1 modulator,Rin1 Abl conf,GFP quench-1,others
Nc1ncnc(N2CCc3ccccc32)c1[N+](=O)[O-],0,0,0,0,-,-,
Cc1ccccc1-c1ccc2c(c1)[C@@H]1C[C@H](N(C)S(=O)(=O)c3ccc(Cl)cc3)[C@H]([C@H](C)O)CN1CC2,0,-,-,0,-,-,
C#CCOc1ccc2c(C)cc(=O)oc2c1,0,0,0,0,-,-,
COc1cc2c(C(=O)NCc3ccc(C)o3)cn(CC(C)C)c(=O)c2cc1OC,0,6.9,0,0,0,0,
O=C(CSc1ccc(C(F)(F)F)cc1[N+](=O)[O-])Nc1ccccc1,0,0,7.6,0,-,-,
O=C(COc1c(Br)cc(Br)c2cccnc12)N1CCCCC1,0,0,0,0,-,-,
COCC(=O)N(C)[C@H]1C[C@H]2c3[nH]c4ccccc4c3CCN2C(=O)[C@H]1[C@H](C)O,0,0,0,0,-,-,
O=C(c1cc2cc(F)ccc2[nH]1)N1CCc2ccccc2C1,0,0,0,0,-,-,
CN(CC(=O)Nc1ccc(N2CCOCC2)cc1)C(=O)CCCOc1ccc(Cl)cc1Cl,0,11,0,0,0,0,
Cc1ccc(NC(=O)CN2C(=O)N/C(=C/c3cccn3-c3ccc(C(=O)O)cc3)C2=O)cc1,0,9.7,0,0,9.0,9.9,
CCCCn1c(N)c(N(CCC(C)C)C(=O)C2CCN(C(=O)c3ccccc3C)CC2)c(=O)[nH]c1=O,0,8.4,0,0,0,0,
N#Cc1c(SCC(N)=O)nc2c(c1-c1ccc(O)cc1)CCCC2,0,0,0,0,-,-,
CC(C)C[C@@H](CNCC(=O)[C@H](Cc1c[nH]c2ccccc12)NC(=O)c1[nH]cnc1C(=O)N[C@H](CN)CC(C)C)NC(=O)c1nc[nH]c1C(=O)N[C@@H](CC(=O)O)C(=O)O,0,0,6.8,0,-,-,
COC(=O)CSc1nc(C)cc(C)c1C#N,0,0,0,0,-,-,
O=S1(=O)c2ccc(Br)cc2OC[C@H](Cc2ccccc2)N1Cc1cn(Cc2ccc(F)cc2)nn1,-,-,-,0,-,-,
CC(C)c1ccc(COC(=O)CN2C(=O)NC3(CCCCC3C)C2=O)cc1 (configuration not stated),0,0,0,0,-,-,
CC1CCN(C(=O)CSc2nc3c(c(=O)n2C)SC(C)C3)CC1 (configuration not stated),0,0,0,0,-,-,
CCOc1ccc(C(=O)Nc2nnc(C(C)C)s2)cc1OCC,0,7.8,0,0,0,0,
O=C(c1ccc2nc(-c3ccco3)c(-c3ccco3)nc2c1)N1CCN(c2ccccc2)CC1,0,0,0,0,-,-,
Cc1cc(OC(C)C(=O)NCc2ccccn2)c2c(C)cc(=O)oc2c1 (configuration not stated),0,0,0,0,-,-,
O=C1[C@@H](Oc2ccccc2)[C@@H](c2ccccc2)N1c1cccnc1,0,13,0,0,10,0,
O=C(N/N=C/c1cn(Cc2cccc(F)c2)c2ccccc12)c1cc(O)cc(O)c1,0,14,0,0,8.7,10,
O=C(Nc1ccc(Br)c(C(F)(F)F)c1)[C@@H]1CC=C[C@@H]2CCN(CC3CC3)C(=O)[C@@H]21,-,-,-,0,-,-,
CN(C(=O)c1ccc(NC(=O)Cc2ccc(NC(=O)C3CCN(C(=O)CCc4ccccc4)CC3)cc2)cc1)C1CC1,0,12,0,0,17,0,
CN(CC(=O)Nc1cccc(F)c1)C(=O)c1ccc(OCc2ccccc2)cc1,0,12,0,0,0,0,
SMILES,PG9 binder,Rin1-Abl PPI inh,TbMetRS inhib,NR1D1 modulator,Rin1 Abl conf,GFP quench-1,others
CCN(CC)CCNc1ncnc2c1sc1nc(N3CCCC3)c3c(c12)CC(C)(C)OC3,0,10,0,0,13,0,
CNC(=O)c1oc(-c2ccc(Cl)cc2)nc1C,0,13,0,0,0,0,
COc1ccc(C(=O)C2(C(=O)NC3CCCC3)CC(c3ccccc3C(F)(F)F)=NO2)cc1 (configuration not stated),-,-,-,0,-,-,
CC1(C)Cc2ccccc2-c2nc(NN)[nH]c(=O)c21,0,0,0,0,-,-,
CC1(C(=O)NS(=O)(=O)c2ccc(C#N)cc2)CCN1C(=O)CCC1CCCC1 (configuration not stated),0,0,0,0,-,-,
Oc1ccc(/C=N/N=C/c2ccc(O)c(O)c2)cc1O,0,23,0,0,57,16,
CC(C)C[C@@H](CNCC(=O)[C@H](Cc1c[nH]c2ccccc12)NC(=O)c1[nH]cnc1C(=O)N[C@@H](C)CN)NC(=O)c1nc[nH]c1C(=O)N[C@@H](CC(=O)O)C(=O)O,0,0,10.9,0,-,-,
Oc1c(CN2CCCCC2)cc(Br)c2cccnc12,0,11,0,0,8.0,0,
COc1ccc(C2/C(=C(\O)c3ccc(OC)c(Cl)c3)C(=O)C(=O)N2CCN(C)C)cc1 (configuration not stated),0,0,0,0,-,-,
O=C1C(O)=C(O)C(=O)c2ccccc21,0,23.6,0,0,-,-,
O=C1OC(NCc2cccnc2)(c2ccc(Cl)cc2)c2ccccc21 (configuration not stated),0,12.4,0,0,7.4,0,
COc1ccc2[nH]c(C(=O)N3CCNCC3)cc2c1OC,0,0,0,0,-,-,
Cc1cccc(N(Cc2ccccc2)C(=O)c2ccc(C)c(S(=O)(=O)N3CCOCC3)c2)c1,0,0,0,0,-,-,
COc1cccc2cc3c(nc12)C[C@@H]1CCCC(=O)N2CCC[C@@]12C3,-,-,-,0,-,-,
CCC(=O)O[C@@H]1CC(=O)O[C@H](C)C/C=C/C=C/[C@H](O)[C@H](C)C[C@H](CC=O)[C@H](O[C@@H]2O[C@H](C)[C@@H](O[C@H]3C[C@@](C)(O)[C@@H](OC(=O)CC)[C@H](C)O3)[C@H](N(C)C)[C@H]2O)[C@H]1OC,-,-,-,0,-,-,
CN(CCc1ccccc1)C(=O)c1ccc(NC(=O)Cc2cccc(NC(=O)C3CCN(C(=O)c4ccccc4)CC3)c2)cc1,0,9.1,0,0,9.1,0,
O=C(CCc1ccccc1)N[C@H]1[C@H](O)CCC[C@]12C(=O)N(Cc1ccccc1)c1ccccc12,-,-,-,0,-,-,
O=C(Cc1ccc(NC(=O)C2CCN(C(=O)C3CCCCC3)CC2)cc1)Nc1ccc(C(=O)N2CCOCC2)cc1,0,39,0,0,44,0,GFP quench DR=0;GFP quench-2=0
Cc1ccc(-n2c(=O)c3sccc3n(CC(=O)N3CCCC3)c2=O)cc1,0,5.8,0,0,0,0,
